In ChEMBL document CHEMBL1629490, “Synthesis and anti-inflammatory evaluation of novel mono-carbonyl analogues of curcumin in LPS-stimulated RAW 264.7 macrophages” (Eur J Med Chem, 2010):
Calls of active or inactive are those of the source. No cut-off for these calls is given here.

What was measured:
RAW264.7 [1] = experiment: Antiinflammatory activity in mouse RAW264.7 cells assessed as inhibition of LPS-induced IL-6 production after 2 hrs by ELISA; format: functional, cell-based; settings: RAW264.7, 2 h
RAW264.7 [2] = experiment: Antiinflammatory activity in mouse RAW264.7 cells assessed as inhibition of LPS-induced IL-6 production at 10 uM after 2 hrs by ELISA; format: functional; settings: for inhibition at 10 µM: RAW264.7, 2 h
In short: (§1)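 RAW 264.7 cells were grown in DMEM with 10% heat-inactivated FBS and penicillin/streptomycin at 37 °C with 5% CO2, plated at 4.0 × 10^5/plate overnight, and pretreated for 2 h with compound at 10 µM (DMSO stock; vehicle control). LPS (0.5 µg/ml) was added for 22 h. TNF-α and IL-6 in the medium were measured by ELISA, normalized to cell protein, and expressed as % of LPS control. Values are mean ± SE of 3–5 independent experiments.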

RAW264.7 [3] = experiment: Cytotoxicity against mouse RAW264.7 cells; format: cell-based
RAW264.7 [4] = experiment: Antiinflammatory activity in mouse RAW264.7 cells assessed as inhibition of LPS-induced TNF alpha production at 10 uM after 2 hrs by ELISA; format: functional; settings: for inhibition at 10 µM: RAW264.7, 2 h; in short: as §1
RAW264.7 [5] = experiment: Antiinflammatory activity in mouse RAW264.7 cells assessed as inhibition of LPS-induced TNF alpha production after 2 hrs by ELISA; format: functional, cell-based; settings: RAW264.7, 2 h
RAW264.7 [6] = experiment: Antiinflammatory activity in mouse RAW264.7 cells assessed as inhibition of LPS-induced IL-6 production at 1 to 20 uM after 2 hrs by ELISA; format: functional, cell-based
In short: (§2)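 Murine RAW 264.7 cells were plated at 4.0 × 10^6/plate overnight (37 °C, 5% CO2) and pretreated for 2 h with compound at 1, 2.5, 5.0, 10 and 20 µM. LPS at 0.5 µg/ml followed for 22 h. Media TNF-α and IL-6 were measured by ELISA, normalized to total cell-lysate protein, and given as % of LPS control. Values are mean ± SE of 3–5 independent experiments.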

RAW264.7 [7] = experiment: Antiinflammatory activity in mouse RAW264.7 cells assessed as inhibition of LPS-induced TNF alpha production at 1 to 20 uM after 2 hrs by ELISA; format: functional, cell-based; in short: as §2

SMILES | inhibition (RAW264.7 [2]) | inhibition (RAW264.7 [4]) | inhibition at 10 µM (RAW264.7 [4]) [%] | other results
CCOc1ccc(Br)cc1/C=C/C(=O)/C=C/c1cc(Br)ccc1OCC | Active | Active | – | IC50 (RAW264.7 [1]): 3.64 µM; Activity (RAW264.7 [3]): Non-toxic; IC50 (RAW264.7 [5]): 6.28 µM; inhibition (RAW264.7 [6]): Dose-dependent effect; inhibition (RAW264.7 [7]): Dose-dependent effect
COc1cc(OC)c(OC)cc1/C=C1\CC/C(=C\c2cc(OC)c(OC)cc2OC)C1=O | Active | Active | – | –
CCOC(OCC)c1cccc(/C=C2\CC/C(=C\c3cccc(C(OCC)OCC)c3)C2=O)c1 | Active | Active | – | –
CCOc1ccc(Br)cc1/C=C1\CC/C(=C\c2cc(Br)ccc2OCC)C1=O | Active | Active | – | –
COc1cccc(/C=C2\CC/C(=C\c3cccc(OC)c3O)C2=O)c1O | Active | Active | – | –
COc1ccc(/C=C2\CC/C(=C\c3ccc(OC)cc3F)C2=O)c(F)c1 | Active | – | 20 | –
CCN(CC)c1ccc(/C=C2\CCC/C(=C\c3ccc(N(CC)CC)cc3)C2=O)cc1 | Active | Active | – | –
O=C(/C=C/c1ccc(N2CCOCC2)cc1)/C=C/c1ccc(N2CCOCC2)cc1 | – | – | > 20 | inhibition at 10 µM (RAW264.7 [2]): 50%
Cc1cc(N(CCCl)CCCl)ccc1/C=C1\CCC/C(=C\c2ccc(N(CCCl)CCCl)cc2C)C1=O | Active | Active | – | –
COc1cc(OC)c(OC)cc1/C=C/C(=O)/C=C/c1cc(OC)c(OC)cc1OC | Active | – | > 20 | –
COc1ccc(F)c(/C=C2\CC/C(=C\c3cc(OC)ccc3F)C2=O)c1 | – | Active | – | inhibition at 10 µM (RAW264.7 [2]): 30%
COc1cc(/C=C/C(=O)CC(=O)/C=C/c2ccc(O)c(OC)c2)ccc1O [CURCUMIN] | – | – | 35.6 | inhibition at 10 µM (RAW264.7 [2]): 75.7%
O=C1/C(=C/c2ccc(N3CCCCC3)cc2)CCC/C1=C\c1ccc(N2CCCCC2)cc1 | Active | Active | – | –
O=C1/C(=C/c2cccc(C(F)(F)F)c2F)CC/C1=C\c1cccc(C(F)(F)F)c1F | Active | Active | – | –
O=C1/C(=C/c2ccc(N3CCOCC3)cc2)CCC/C1=C\c1ccc(N2CCOCC2)cc1 | Active | Active | – | –
COc1cc(OC)c(OC)cc1/C=C1\CCC/C(=C\c2cc(OC)c(OC)cc2OC)C1=O | Active | Active | – | –
COc1cccc(/C=C/C(=O)/C=C/c2cccc(OC)c2O)c1O | Active | Active | – | –

SMILES | inhibition (RAW264.7 [2]) | inhibition (RAW264.7 [4]) | inhibition at 10 µM (RAW264.7 [4]) [%] | other results
Cc1cc(N(CCCl)CCCl)ccc1/C=C/C(=O)/C=C/c1ccc(N(CCCl)CCCl)cc1C | – | – | 20 | inhibition at 10 µM (RAW264.7 [2]): 30%
O=C(/C=C/c1c(F)cccc1C(F)(F)F)/C=C/c1c(F)cccc1C(F)(F)F | – | Active | – | inhibition at 10 µM (RAW264.7 [2]): 30%
CCOc1ccc(Br)cc1/C=C1\CCC/C(=C\c2cc(Br)ccc2OCC)C1=O | Active | Active | – | –
Cc1cc(N(CCCl)CCCl)ccc1/C=C1\CC/C(=C\c2ccc(N(CCCl)CCCl)cc2C)C1=O | – | Active | – | inhibition at 10 µM (RAW264.7 [2]): 30%
COc1ccc(/C=C/C(=O)/C=C/c2ccc(OC)cc2F)c(F)c1 | – | – | 20 | inhibition at 10 µM (RAW264.7 [2]): 51.1%
O=C1/C(=C/c2ccc(C(F)(F)F)cc2C(F)(F)F)CCC/C1=C\c1ccc(C(F)(F)F)cc1C(F)(F)F | Active | – | 20 | –
O=C1/C(=C/c2c(F)cccc2C(F)(F)F)CCC/C1=C\c1c(F)cccc1C(F)(F)F | Active | Active | – | –
CCN(CC)c1ccc(/C=C2\CC/C(=C\c3ccc(N(CC)CC)cc3)C2=O)cc1 | – | – | 67.5 | IC50 (RAW264.7 [1]): 1.07 µM; inhibition at 10 µM (RAW264.7 [2]): 92.7%; Activity (RAW264.7 [3]): Non-toxic; IC50 (RAW264.7 [5]): 16.4 µM; inhibition (RAW264.7 [6]): Dose-dependent effect; inhibition (RAW264.7 [7]): Dose-dependent effect
O=C1/C(=C/c2ccc(N3CCOCC3)cc2)CC/C1=C\c1ccc(N2CCOCC2)cc1 | Active | Active | – | –
O=C1/C(=C/c2c(F)cccc2C(F)(F)F)CC/C1=C\c1c(F)cccc1C(F)(F)F | Active | – | > 20 | –
O=C1/C(=C/c2ccc(N3CCCCC3)cc2)CC/C1=C\c1ccc(N2CCCCC2)cc1 | Active | – | 20 | –
CCN(CC)c1ccc(/C=C/C(=O)/C=C/c2ccc(N(CC)CC)cc2)cc1 | – | Active | – | inhibition at 10 µM (RAW264.7 [2]): 50%
O=C1/C(=C/c2cccc(C(F)(F)F)c2F)CCC/C1=C\c1cccc(C(F)(F)F)c1F | Active | – | > 20 | –
COc1ccc(F)c(/C=C2\CCC/C(=C\c3cc(OC)ccc3F)C2=O)c1 | Active | – | 20 | –
O=C(/C=C/c1ccc(N2CCCCC2)cc1)/C=C/c1ccc(N2CCCCC2)cc1 | – | Active | – | inhibition at 10 µM (RAW264.7 [2]): 50%
O=C1/C(=C/c2ccc(C(F)(F)F)cc2F)CCC/C1=C\c1ccc(C(F)(F)F)cc1F | Active | Active | – | –
O=C1/C(=C/c2ccc(C(F)(F)F)cc2F)CC/C1=C\c1ccc(C(F)(F)F)cc1F | Active | Active | – | –
